Screening data (PubChem)
Sampled rows, rich in hits. Any-hit rate of the full collection: about 2.3%.
GalR3 antagonist – GalR3 antagonists in HEK293 cells, primary screen, cell-based, fluorescence readout | 360,000 compounds, 0.44% hits | HEK293 GalR3-CNG cAMP membrane potential fluorescence; galR3 body fused to GalR1 C-terminus | inhibition, % at 3 µM | AID 651719, 2012 | Galanin receptor type 3 (Homo sapiens), O60755;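 active = inhibition above the screen-wide average plus 3 SD, cut at about 13% in these data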;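 note: forskolin and galanin both at EC90 stimulate the cells; cAMP rise reported by CNG channel membrane potential dye signal; 0% = forskolin plus galanin with DMSO and 100% = forskolin alone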
NR2E3 ag-1 – NR2E3 agonists in two-hybrid cells, primary screen, cell-based, luminescence, CHO-S, Gal4-NCOR/VP16-NR2E3. Photoreceptor-specific nuclear receptor (Homo sapiens), Q9Y5X4. luciferase. inhibition of corepressor binding, % at 3.98 µM. 360,000 compounds, 0.35% hits. AID 602229, 2012;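 active = inhibition above the mean of all tested compounds plus 3 SD, cut at about 70% in these data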;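 note: 0% = DMSO with NR2E3 transfected cells and 100% = cells lacking NR2E3 construct; higher means lower luciferase signal from less NR2E3 corepressor binding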
NR2E3 ag-2 – inhibitors of NR2E3-RetCOR corepressor binding, primary screen, NR2E3 agonist project, biochemical, TR-FRET, GST-NR2E3, biotin-RetCOR; 1536-well; inhibition of corepressor binding, % at 4.78 µM; 320,000 compounds, 0.12% hits;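 active = percent inhibition above the cutoff of mean plus 3 SD of all tested compounds, set per screening campaign, cut at about 20% in these data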;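 note: 0% = DMSO wells and 100% = biotin wells as full block of FRET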
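Material: NR2E3–RetCOR corepressor complex | Quantity: 1.35 nM GST-tagged NR2E3 final | Schedule: 5 h at 4 °C | Replication: Singlicate compound wells | Reagent: RetCOR corepressor, biotinylated, 7 nM | Controls: Biotin wells as high control, 0.6% DMSO wells as low control | Signal: TR-FRET, Eu(K)-anti-GST donor, streptavidin-D2 acceptor, ex 340, em 617/671 nm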
CHT PAM – CHT positive allosteric modulators, primary screen, cell-based, membrane potential dye, choline EC20. High affinity choline transporter 1 (Homo sapiens), Q9GZV3. CHT-expressing cells; stronger effect = higher value; LV-AA mutant CHT in HEK293 cells. B-score at 10 µM. 310,000 compounds, 0.49% hits. AID 488977, 2010;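 active = initial fluorescence not abnormally high and integrated response B-score, plate-corrected, over 3 SD above library mean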
Target sequence (Q9GZV3 whole entry, looked up): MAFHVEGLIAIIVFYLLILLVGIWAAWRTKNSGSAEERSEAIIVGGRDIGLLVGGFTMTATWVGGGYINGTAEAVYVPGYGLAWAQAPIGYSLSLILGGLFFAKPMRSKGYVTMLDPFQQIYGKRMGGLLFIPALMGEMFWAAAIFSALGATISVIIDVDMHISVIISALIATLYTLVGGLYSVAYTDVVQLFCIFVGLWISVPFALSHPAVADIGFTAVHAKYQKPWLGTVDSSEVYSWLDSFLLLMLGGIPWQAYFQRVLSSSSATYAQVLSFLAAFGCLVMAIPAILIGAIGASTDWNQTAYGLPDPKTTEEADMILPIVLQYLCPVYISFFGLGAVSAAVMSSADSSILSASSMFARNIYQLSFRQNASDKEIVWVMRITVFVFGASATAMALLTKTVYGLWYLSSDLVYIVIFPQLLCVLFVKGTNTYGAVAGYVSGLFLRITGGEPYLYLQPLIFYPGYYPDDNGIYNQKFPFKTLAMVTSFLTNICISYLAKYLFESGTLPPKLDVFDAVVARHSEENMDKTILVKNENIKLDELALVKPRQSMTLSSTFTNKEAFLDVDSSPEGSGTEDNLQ
CHT block – inhibitors of human choline transporter CHT; High affinity choline transporter 1 (Homo sapiens), Q9GZV3; CHT-expressing cells, membrane potential dye, choline response; stronger effect = lower value; B-score at 10 µM; 310,000 compounds, 0.86% hits; AID 488975, 2010;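 active = B-score over 3 SD under the library average, and starting fluorescence ratio not unusually high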;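 note: choline stimulus applied at its EC90 after an EC20 pre-addition; B-score computed on integrated fluorescence ratio after choline addition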
COUP-TFII inh – NR2F2 transcriptional activity inhibitors, primary screen, cell-based, luciferase reporter, HEK293T, luminescence; COUP transcription factor 2 (Homo sapiens), P24468; inhibition, % at 8.6 µM; 370,000 compounds, 0.7% hits; HEK293T NGFI-A luciferase reporter; AID 686940, 2013;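 active = inhibition above a per-plate cutoff, mean inhibition of test wells between control levels plus 3 SD, cut at about 38% in these data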;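 note: cells cotransfected with COUP-TFII expression vector driving the NGFI-A reporter; 0% = median of COUP-TF2 test wells and 100% = reporter-only cells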
VP16 Luc counter – Gal4-VP16 luciferase reporter inhibitors, counter-screen for COUP-TFII antagonist project, cell-based, luminescence, HEK293; AID 687007, 2013; shares compounds with COUP-TFII inh; inhibition, % at 8.5 µM; 2,500 compounds, 25% hits; in the data active = inhibition above about 13%
COUP-TFII conf – NR2F2 transcriptional activity inhibitors, confirmation, cell-based, luciferase reporter, HEK293, triplicate; shares compounds with COUP-TFII inh; HEK293 NGFI-A luciferase reporter, luminescence; inhibition, % at 8.5 µM; 2,500 compounds, 45% hits;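 active = mean inhibition over three repeats above a set limit taken from the earlier primary screen, cut at about 38% in these data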;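 note: 100% = cells given the luciferase reporter alone without the COUP-TF2 vector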
An asterisk follows results filed as active; i = inactive; . = no result shown; ! = not confirmed by another sample.

SMILES	GalR3 antagonist	NR2E3 ag-1	NR2E3 ag-2	CHT PAM	CHT block	COUP-TFII inh	VP16 Luc counter	COUP-TFII conf
CC(=O)C(C(C)=O)c1c(Cl)c(O)c(O)c2c(C(=O)c3ccccc3)coc12	-4	-36	3	i	i	68*	14*	60*
O=c1c(C=NCCN2CCNCC2)c(-c2ccccc2)[nH]n1-c1ccc([N+](=O)[O-])cc1	.	.	-2	i	i	.	.	.
CC1C(=O)N(Cc2ccccc2F)c2ccccc2N1C(=O)c1c(F)cccc1F (stereo not given)	-8	-9	5	i	-5.1*	47*	-5	18
CC(=O)Nc1ccc2c(c1)N(C(C)=O)c1ccccc1CC2	-2	0	-1	i	i	22	.	.
COc1ccc(C2CC(=O)c3c(C)nc(N4CCN(Cc5ccccc5)CC4)nc3C2)cc1OC (stereo not given)	-5	2	-3	i	i	62*	8	39*
O=C(NCCc1c[nH]c2ccccc12)OCc1cn(Cc2cccc(F)c2)nn1	.	.	.	.	.	-20	.	.
CCOc1ccc(/C=C/C(=O)NC2CCCCC2)cc1	-13	-50	-1	i	i	-20	.	.
CC(C)(C)OC(=O)NCc1ccccc1/C=C/S(=O)(=O)NCCc1ccccc1	.	.	.	.	.	0	.	.
Cc1cc(C)nc(NC(=NCCc2c[nH]c3ccccc23)NC(=O)Nc2ccc(Cl)cc2)n1	-4	-17	3	i	i	9	.	.
Cc1ccc(-c2nn3c(C)nnc3s2)cc1NC(=O)c1ccc(-c2cccc(Cl)c2)o1	-3	5	.	.	.	56*!	-6	-4
COc1ccc(C(=O)N2CCC(Oc3cccnc3)CC2)c(OC)c1	.	.	.	.	.	-1	.	.
CCOC(=O)c1cc(-c2ccc(C)cc2)n(CCC(=O)N2CCN(c3ccccn3)CC2)c1C	-2	-16	0	i	i	39*	-6	8
CCOP(=O)(OCC)C(NC(=O)Nc1ccccc1)c1ccccc1 (stereo not given)	2	-18	2	i	i	-17	.	.
C[C@@H]1C[C@H]2O[C@@H]2/C=C\C=C\C(=O)Cc2cc(O)cc(O)c2C(=O)O1	.	.	.	.	.	86*	38*	5
COC(=O)C[C@H]1CC[C@@H]2[C@@H](COc3ccc(NC(=O)c4ccccc4)cc3C(=O)N2C)O1	.	.	.	.	.	-1	.	.
N#Cc1c(NC(=O)CCCC(=O)O)sc2c1CCCCC2	0	-51	-1	i	i	46*	17*	1
Cc1ccc(C(=O)CSc2ncn[nH]2)cc1	-3	-23	2	i	i	-11	.	.
CC(C)NC(=O)Cn1nc(C(F)(F)F)c2c1CCC2	2	4	-2	i	i	8	.	.
O=c1c2ccccc2nc(/C=C/c2cccc([N+](=O)[O-])c2)n1CCO	-5	-7	0	i	i	-15	.	.
CCOC(=O)C1CCN(C(c2cccnc2)c2c(NC(=O)c3ccco3)sc(C)c2C)CC1 (stereo not given)	-7	-10	0	i	i	70*	-14	39*
Cc1cccc(OCC(=O)Nc2ccncc2)c1C	-9	-29	0	i	i	39*	-8	32
Cc1ccc(-n2nc3c(=O)n(C(C)C(=O)NCc4ccccc4Cl)nc(C)c3c2C)cc1 (stereo not given)	-4	32	1	i	i	47*	5	39*
O=C(c1ccc(Oc2ccc([N+](=O)[O-])cc2)cc1)N1CCCCCC1	-9	23	-7	i	i	47*	-5	14
CC[n+]1ccc(/C=C/c2c[nH]c3ccccc23)cc1	-5	4	0	i	i	51*	4	28
COc1ccc([N+](=O)[O-])cc1NC(=S)NC(NC(=O)C(c1ccccc1)c1ccccc1)C(Cl)(Cl)Cl (stereo not given)	-6	12	-1	i	i	41*	0	13
SMILES	GalR3 antagonist	NR2E3 ag-1	NR2E3 ag-2	CHT PAM	CHT block	COUP-TFII inh	VP16 Luc counter	COUP-TFII conf
CC(C)Cn1c(N)c(C(=O)COC(=O)c2ccccc2F)c(=O)n(C)c1=O	-8	-22	-2	i	i	12	.	.
OCC1(Cc2ccccc2)CCN(Cc2cnc(-c3ccc(Cl)cc3)nc2)CC1	1	-26	3	i	i	43*	-38	9
N#Cc1cc(-c2ccccc2)[nH]c1-c1nccc2ccccc12	-5	-13	3	i	i	50*	-4	13
Clc1cccc(CNc2nnnn2-c2ccccc2)c1	-6	32	0	i	i	39*	2	6
CC(C)CCNC(=O)C(c1ccco1)N(Cc1ccc(F)cc1)C(=O)c1snc(C(N)=O)c1N (stereo not given)	-9	-6	0	i	i	8	.	.
COC(=O)[C@]1(C#N)CC(=O)N(Cc2ccc(Cl)cc2)[C@@H]1c1ccccc1	.	.	.	.	.	-4	.	.
Cc1csc(CNc2ncnc3ccc(-c4cccnc4)cc23)c1	-2	-5	.	.	.	-19	.	.
CN(C)c1ccc(N=Nc2nc3ccccc3n2C)cc1	-3	32	-8	i	i	61*	7	22
COc1ccc(CNC(=O)c2sc(=O)n(Cc3cc(Cl)ccc3OC)c2C)cc1	-6	39	.	.	.	12	.	.
Cc1ccc2nc(-c3ccc(NC(=O)CSc4nnc(-c5cccc(Cl)c5)n4Cc4ccco4)cc3)sc2c1	.	.	.	.	.	-24	.	.
COc1ccc(C)cc1Nc1n[n+](-c2ccccc2)c(-c2c(OC)ccc3ccccc23)s1	-3	-9	-5	i	i	43*	2	28
Cn1cccc1C(=O)N1CCN(S(=O)(=O)c2ccc(Br)s2)CC1	.	.	.	.	.	-5	.	.
CCCCOCCCNC(=O)C[C@H]1C(=O)N(Cc2ccc(OC)cc2)C2=CCCCC[C@@]21C(=O)OC	.	.	.	.	.	-7	.	.
C/C(=N\NC(=S)NCc1ccccc1)c1ccc(C(C)(C)C)cc1	-1	-7	1	i	i	7	.	.
CCOC(=O)[C@@]12CCC3=C1N(CCC3)C(=O)[C@H](CC(=O)NCCCOC)C2	.	.	.	.	.	-1	.	.
